# Assay outcomes from PubChem.
# MT stabilize HCS: microtubule stabilizers in HeLa cells, primary screen, imaging, high-content imaging; HeLa tubulin immunostaining HCS, 24 h; share of cells brighter than vehicle mean+2SD; % tubulin-high responders, % at 10 µM; hit rate 0.83% among 200,000;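 active = plate Z-score above 3 for both tubulin-high and condensed-nucleus cell shares, with cell loss under 80%, at 10 µM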;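 note: anti alpha tubulin signal scored within the nucleus-defined area of each cell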
# CHOP inh: inhibitors of CHOP promoter induction, primary screen, cell-based, unfolded protein response, luciferase reporter | CHO-K1 CHOP-promoter luciferase, tunicamycin-induced, 15-18 h | inhibition, % at 10 µM | hit rate 3.8% among 220,000;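 active = compounds that reduced the stress-induced luciferase reporter signal by more than about 70% of percent inhibition, limit read from the data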;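 note: 0% = tunicamycin plus vehicle and 100% = wells without tunicamycin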
# Dynein transport: inhibitors of GR-EGFP nuclear translocation, primary screen, dynein cargo transport inhibitor project, imaging, high-content, 3617.4 mouse cells. AID 1381, 2008. test concentration mostly 20 µM; stimulated with dexamethasone, 1 µM; hits give low values. z-score, hits read low. hit rate 0.47% among 220,000;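 active = plate z-score of nuclear minus cytoplasmic receptor signal below a set negative limit, without overly bright fluorescence or cell loss, cut at about -3.5 in these data, passing the limit was not always enough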;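 note: z-score of nuclear minus cytoplasmic ring GR-EGFP intensity difference per well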
#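 Buffer or medium: tet-free, stripped-serum medium; reagent: dexamethasone at 1.0 µM final, 30 min; incubation: 48 h induction, 1 h compound, 30 min dex at 37 °C; measured by: formaldehyde fixation, Hoechst nuclear stain, 10x automated fluorescence imaging; read-out: nuclear-to-cytoplasmic GR-EGFP distribution per well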
# Autophagy mod: autophagy modulators in MEF cells, primary screen, imaging, high-content, MEF GFP-LC3 | MEF GFP-LC3 puncta imaging; test concentration mostly 10 µM | calls only at 10 µM (by protocol) | AID 463193, 2010 | hit rate 0.98% among 190,000;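 active = percentage of spot-positive cells more than 3 SD above its plate mean, without a fluorescence outlier flag or 80% toxicity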;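 note: spot-positive cell cutoff set from DMSO-treated cells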
# bCat nuc transl: modulators of beta-catenin nuclear translocation, primary screen, imaging, HeLa cells, immunofluorescence, high-content | nuclear translocation activity, % at 5 µM | hit rate 0.3% among 190,000;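 active = nuclear translocation activity above 50% at 5 µM, with a well cell count of 50 or more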;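 note: per-cell ratio of nuclear to cytoplasmic median beta-catenin stain intensity; plate controls were DMSO negative control for no effect and GSK-3 inhibitor IX positive control for full effect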
#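 System: HeLa cells, endogenous beta-catenin; compound dosing: 5 µM primary single dose, 0.1% DMSO, 0.02–20 µM confirmation series; incubation: 24 h compound exposure at 37°C, 5% CO2; signal: beta-catenin immunofluorescence imaging with DAPI; evaluation: % activation, nuclear-to-cytoplasmic median beta-catenin signal ratio per cell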
# L major viab: Leishmania major promastigote growth inhibition, primary screen; hit rate 9% among 200,000; Leishmania major promastigotes, resazurin fluorescence viability; inhibition, % at 10 µM; in the data active = inhibition above about 50%;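 note: promastigotes grown with compound for 44 hours at 28 °C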
# Numbers without * were called inactive; i = inactive; / = not tested or not shown; + = active, no number. This is a sample that favours compounds with a hit; in the whole collection about 12% have one here.
SMILES,MT stabilize HCS,CHOP inh,Dynein transport,Autophagy mod,bCat nuc transl,L major viab
COc1cccc(S(=O)(=O)Nc2ccc(C(=O)N3CCOCC3)cc2)c1,3,21,0.45,i,/,-11
CCc1ccc2c(c1)cc(CN(C(=S)Nc1ccc(Cl)cc1)C1CC1)c1nnnn12,1,2,/,+,-1,9
CN1CCN(Cc2c(O)ccc3c(=O)c(Oc4ccccc4Cl)c(C(F)(F)F)oc23)CC1,2,-17,-0.65,i,/,99*
CC1CC(=O)c2c(cc3c(-c4c(O)cc(O)c5c(O)c6c(cc45)OC(C)CC6=O)c(O)cc(O)c3c2O)O1 (centres undefined),32*,82*,-1.7,i,-3,-3
CCCCCCOC(=O)/C=C/c1c(C)[nH]c(=O)[nH]c1=O,1,37,-0.16,i,2,94*
COc1cc(NC(=O)c2cc(C3CC3)on2)c(OC)cc1Cl,2,84*,-0.53,i,/,-9
O=C(NCc1ccco1)c1cc2n(n1)C(C(F)(F)F)CC(c1ccc(Cl)c(Cl)c1)N2 (centres undefined),2,88*,0.98,i,5,-7
CC1=C(C(=O)Nc2ccc(C)cc2C)C(c2ccc(C)o2)NC(=S)N1 (centres undefined),3,11,-0.81,i,-2,38
Cc1ccc(-n2[nH]c(C)c(C=Nc3ccc(S(=O)(=O)Nc4nccs4)cc3)c2=O)cc1,2,-18,0.18,i,/,-4
CS(=O)(=O)N1CCc2cc(C(=O)N3CCCC3)ccc21,2,19,-1.4,i,0,-6
NC(=O)c1ccccc1N/C=C/C(=O)c1ccccc1,3,18,-0.48,i,0,-2
O=C(COc1ccc2ccc(=O)oc2c1)N1CCN(c2ccccc2)CC1,3,23,-0.18,i,0,69*
Cc1cc(C(=O)N/N=C/c2ccc(C)o2)c2ccccc2n1,15*,-21,-0.22,i,32,-9
Cc1ccc2[nH]c(=O)c(CN(Cc3ccco3)C(=O)c3cccs3)cc2c1,4,23,1.4,i,/,3
CC(=O)c1ccc(OCc2cc([N+](=O)[O-])cc3c2OCOC3)cc1,3,4,0.93,i,1,75*
COc1cc2nc(SCc3ccc(F)cc3)n(Cc3cccs3)c(=N)c2cc1OC,2,0,-0.25,i,/,11
O=C(CSCc1ccccc1Cl)N1CCN(c2ccccn2)CC1,1,23,-0.36,i,/,60*
C/C=C/Cn1c(SCc2ccc(Cl)cc2)nc2c1c(=O)[nH]c(=O)n2C,4,76*,-0.51,i,-5,14
OCCC1CN(Cc2cn[nH]c2C2CCCCC2)CCN1C1CCCCC1 (centres undefined),3,-8,1.3,i,0,-1
Cc1cc(C)c2nc(/N=C(\N)NC(=O)c3ccccc3)nc(C)c2c1,/,-2,-1.2,/,2,/
CC(C)(C)OC(=O)N/N=C\c1ccc([N+](=O)[O-])s1,3,-7,-0.88,i,/,80*
O=C(CSc1cccs1)Nc1cccc2ccccc12,2,-3,0.15,i,-2,64*
CN1CCN(c2ccc([N+](=O)[O-])cc2C(=O)c2ccc(Br)cc2)CC1,20*,5,-0.7,i,64*,5
O=C(CN1C(=O)c2ccccc2C1=O)c1ccccc1,3,5,0.44,i,/,-1
O=c1cc2[nH]c3ccccc3c(=O)n2nc1-c1ccccc1,2,30,0.22,i,2,12
CCOc1ccc2nc(NC(=O)C3CCCN(S(=O)(=O)c4cccs4)C3)sc2c1 (centres undefined),5,70,-0.64,i,0,55*
C=CCc1cc(Cl)ccc1OCCOCCN(C)C,4,21,1.3,i,1,100*
CCOC(=O)c1c(C)[nH]c(C(=O)COC(=O)CNC(=O)c2ccc(Cl)cc2)c1C,6,21,-0.07,i,0,-6
COc1ccc(NC(=O)COC(=O)c2ccc(OCc3ccc(Cl)cc3Cl)c(OC)c2)c(OC)c1,4,37,-0.57,i,-2,-1
COc1ccc(NC(=O)C2CCC(CNc3c(N4CCC(C)CC4)c(=O)c3=O)CC2)cc1OC (centres undefined),2,16,0.12,i,/,-8
